Tests used:
Cholinesterase = Cholinesterase (Homo sapiens, UniProt P06276); test: Inhibition of human Butyrylcholinesterase
Procedure, shortened: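 Compounds in Tween 80/EtOH 3:1 were diluted in half-log steps to 0.3 nM–[…] final and preincubated with enzyme in pH 8.0 buffer for 30 min at RT. Run on four occasions. IC50 from logit activity versus log concentration.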

Acetylcholinesterase = Acetylcholinesterase (Homo sapiens, UniProt P22303); test: Inhibition of human acetylcholinesterase from erythrocytes (RBC)
[1] = In vivo half life of the compound; format: ADME, organism-based

Sequence of Cholinesterase (P06276 whole entry): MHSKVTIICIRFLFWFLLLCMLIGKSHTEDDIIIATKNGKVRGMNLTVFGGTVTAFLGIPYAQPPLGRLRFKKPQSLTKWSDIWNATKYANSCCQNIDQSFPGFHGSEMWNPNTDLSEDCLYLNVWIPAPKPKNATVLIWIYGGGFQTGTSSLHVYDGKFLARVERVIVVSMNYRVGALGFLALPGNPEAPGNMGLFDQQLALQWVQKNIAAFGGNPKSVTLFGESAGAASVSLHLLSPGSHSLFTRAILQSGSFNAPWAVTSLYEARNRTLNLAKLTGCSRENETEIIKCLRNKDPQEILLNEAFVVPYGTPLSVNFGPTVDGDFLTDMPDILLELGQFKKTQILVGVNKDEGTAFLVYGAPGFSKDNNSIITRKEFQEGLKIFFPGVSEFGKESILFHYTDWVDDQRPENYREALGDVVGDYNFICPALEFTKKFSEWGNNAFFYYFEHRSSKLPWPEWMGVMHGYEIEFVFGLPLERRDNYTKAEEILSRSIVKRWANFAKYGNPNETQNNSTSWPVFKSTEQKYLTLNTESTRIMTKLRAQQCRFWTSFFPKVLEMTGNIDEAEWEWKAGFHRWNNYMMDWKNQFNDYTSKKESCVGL
Sequence of Acetylcholinesterase (P22303 whole entry): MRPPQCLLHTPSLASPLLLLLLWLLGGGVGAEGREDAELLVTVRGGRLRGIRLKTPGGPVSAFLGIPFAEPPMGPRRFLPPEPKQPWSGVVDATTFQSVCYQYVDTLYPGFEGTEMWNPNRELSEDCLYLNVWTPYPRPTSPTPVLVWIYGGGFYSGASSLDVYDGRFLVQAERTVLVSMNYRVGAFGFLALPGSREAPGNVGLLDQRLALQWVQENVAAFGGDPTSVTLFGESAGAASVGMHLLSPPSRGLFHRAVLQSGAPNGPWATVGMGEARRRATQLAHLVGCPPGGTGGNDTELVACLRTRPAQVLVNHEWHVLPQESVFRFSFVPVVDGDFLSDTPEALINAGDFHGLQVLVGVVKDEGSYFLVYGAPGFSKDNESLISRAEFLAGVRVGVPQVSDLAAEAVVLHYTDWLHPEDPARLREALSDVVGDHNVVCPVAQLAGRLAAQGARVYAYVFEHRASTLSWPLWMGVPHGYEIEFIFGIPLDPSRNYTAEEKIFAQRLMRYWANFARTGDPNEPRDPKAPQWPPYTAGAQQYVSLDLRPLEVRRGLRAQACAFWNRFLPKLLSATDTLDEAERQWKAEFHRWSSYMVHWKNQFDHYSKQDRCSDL

Compound: CN1CC[C@]2(C)c3cc(OC(=O)Nc4ccccc4)ccc3NC12 (stereo not given in full)
- IC50 (Cholinesterase): 1750 nM
- IC50 (Acetylcholinesterase): 5650 nM

Compound: CN1CC[C@]2(C)c3cc(OC(=O)Nc4ccccc4)ccc3N(C)C12 (stereo not given in full)
- IC50 (Cholinesterase): 23500 nM
- IC50 (Acetylcholinesterase): 3500 nM

Compound: CNC(=O)Oc1ccc2c(c1)[C@]1(C)CCN(C)[C@@H]1N2C [PHYSOSTIGMINE]
- half-life [1]: 1 h

Compound: CN1CC[C@@]2(C)c3cc(OC(=O)Nc4ccccc4)ccc3N(C=O)C12 (stereo not given in full)
- IC50 (Cholinesterase): 1470 nM
- IC50 (Acetylcholinesterase): 780 nM

Compound: CNC(=O)Oc1ccc2c(c1)[C@]1(C)CCN(C)C1N2Cc1ccccc1 (stereo not given in full)
- IC50 (Cholinesterase): 21.8 nM
- IC50 (Acetylcholinesterase): 161 nM

Compound: CNC(=O)Oc1ccc2c(c1)[C@]1(C)CCN(C)C1N2C=O (stereo not given in full)
- IC50 (Cholinesterase): 46 nM
- IC50 (Acetylcholinesterase): 387 nM

Compound: CN1CC[C@@]2(C)c3cc(OC(=O)Nc4ccccc4)ccc3N(C)C12 (stereo not given in full)
- IC50 (Cholinesterase): 1300 nM
- half-life [1]: 8 h
- IC50 (Acetylcholinesterase): 24 nM

Compound: CNC(=O)Oc1ccc2c(c1)[C@@]1(C)CCN(C)C1N2Cc1ccccc1 (stereo not given in full)
- IC50 (Cholinesterase): 1590 nM
- IC50 (Acetylcholinesterase): 2850 nM

Compound: CN1CC[C@@]2(C)c3cc(OC(=O)Nc4ccccc4)ccc3NC12 (stereo not given in full)
- IC50 (Cholinesterase): 516 nM

Compound: CNC(=O)Oc1ccc2c(c1)[C@]1(C)CCN(C)C1N2 (stereo not given in full)
- IC50 (Cholinesterase): 6.8 nM
- IC50 (Acetylcholinesterase): 56.7 nM

Compound: CN1CC[C@@]2(C)c3cc(OC(=O)Nc4ccccc4)ccc3N(Cc3ccccc3)C12 (stereo not given in full)
- IC50 (Cholinesterase): 85.3 nM
- IC50 (Acetylcholinesterase): 245 nM

Compound: CNC(=O)Oc1ccc2c(c1)[C@@]1(C)CCN(C)C1N2 (stereo not given in full)
- IC50 (Cholinesterase): 1120 nM
- IC50 (Acetylcholinesterase): 2190 nM

Compound: CN1CC[C@]2(C)c3cc(OC(=O)Nc4ccccc4)ccc3N(Cc3ccccc3)C12 (stereo not given in full)
- IC50 (Cholinesterase): 7090 nM
- IC50 (Acetylcholinesterase): 11200 nM

Reference: ChEMBL document CHEMBL1130392, “Total syntheses and anticholinesterase activities of (3aS)-N(8)-norphysostigmine, (3aS)-N(8)-norphenserine, their antipodal isomers, and other N(8)-substituted analogues” (J Med Chem, 1997)
